# High-throughput results (PubChem BioAssay)
# KCNK9 block – blocks the human KCNK9 two-pore domain potassium channel; HEK293 KCNK9, FluxOR thallium flux fluorescence; stronger effect = lower value; B-score at 10 µM; 310,000 compounds, 1.2% hits; AID 488922;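 active = ratio B-score over 3 SD below the library mean, with starting fluorescence within 5 SD of its mean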;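 note: negative B-score means less thallium flux so channel inhibition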
# KCNK3 block – human KCNK3 channel inhibition, primary screen. O14649. CHO-KCNK3 thallium flux, FluxOR fluorescence; stronger effect = lower value. B-score at 10 µM. 340,000 compounds, 0.84% hits;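 active = B-score under library mean minus 4 SD, starting fluorescence ratio at most library mean plus 5 SD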;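 note: more negative B-score means stronger inhibition of thallium flux through KCNK3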
# Target sequence (O14649 whole entry, looked up): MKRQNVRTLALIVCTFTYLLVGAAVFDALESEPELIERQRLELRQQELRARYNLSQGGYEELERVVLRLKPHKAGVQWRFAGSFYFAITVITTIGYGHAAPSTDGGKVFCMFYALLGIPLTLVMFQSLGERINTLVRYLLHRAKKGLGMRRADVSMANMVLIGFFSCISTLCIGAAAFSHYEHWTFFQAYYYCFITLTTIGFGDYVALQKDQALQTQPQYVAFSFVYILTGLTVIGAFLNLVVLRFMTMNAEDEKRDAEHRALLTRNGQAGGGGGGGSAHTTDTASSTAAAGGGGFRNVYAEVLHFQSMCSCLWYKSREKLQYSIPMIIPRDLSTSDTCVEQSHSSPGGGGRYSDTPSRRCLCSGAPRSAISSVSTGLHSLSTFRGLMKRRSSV
# KCNQ1 inh – blocks the human KCNQ1 potassium channel | P51787 | CHO-K1 KCNQ1, FluxOR thallium flux fluorescence; stronger effect = higher value | B-score at 10 µM | 310,000 compounds, 1.3% hits;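 active = compounds whose thallium flux B-score, printed positive for inhibition, exceeds three library SD while starting fluorescence stays within three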;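 note: channel opened by potassium depolarization with thallium stimulus after 20 min compound exposure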
# KCNQ1 act – potentiates or activates the human KCNQ1 potassium channel; P51787; CHO-K1 KCNQ1, thallium flux FluxOR fluorescence; stronger effect = higher value; B-score at 10 µM; 310,000 compounds, 0.35% hits; AID 2648;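 active = fluorescence ratio B-score, a plate-corrected score, at least three library SD, with initial intensity B-score within 5 SD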
#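 Test system: CHO-K1 cells stably expressing KCNQ1 / Medium: assay buffer / Also added: depolarizing K+/Tl+ stimulus, K2SO4 and Tl2SO4 each 12.5 mM in 5x stock / Incubation: 90 min dye loading and 20 min compound exposure, both at room temperature / Signal: thallium influx via FluxOR fluorescence, kinetic imaging / Evaluation: B score of baseline-normalized fluorescence ratio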
# hERG protect – shields human hERG channel from block by proarrhythmic agents | AID 1511 | activation (rescue from dofetilide block), less the hit threshold, % at 10 µM | Q12809 | 310,000 compounds, 0.51% hits | CHO-hERG, FluxOR thallium flux, dofetilide IC70 present;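 active = activation above the mean of controls blocked by dofetilide plus 5 SD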;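 note: thallium influx through hERG after potassium depolarization seen as dye fluorescence rise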
# KCNK9 inh conf – human KCNK9 inhibitor confirmation. shares compounds with KCNK9 block. HEK293 KCNK9 cells, FluxOR thallium flux fluorescence. inhibition, % at 10 µM. 4,900 compounds, 43% hits. AID 492992;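 active = thallium signal inhibited by more than 5 SD of the compound-free buffer control wells, on both duplicate plates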;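 note: 0% = assay buffer control wells without compound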
# Kir2-1 spec – mouse Kir2.1 off-target activity of KCNK9 modulators | Kir2.1 cells, FluxOR thallium flux fluorescence | inhibition, % at 10 µM | shares compounds with KCNK9 block | 4,900 compounds, 4% hits;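 active = thallium signal drop more than 5 SD beyond the mean of the no-compound control wells, seen in both duplicate plates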;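 note: signal is fluorescence rise after thallium addition divided by baseline fluorescence; plate controls were assay buffer only for no effect and full block by chlorpromazine control for full effect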
# HEK293 Tl ctr – second check of KCNK9 modulator effects in non-induced HEK293 cells. 4,900 compounds, 40% hits. shares compounds with KCNK9 block. FluxOR thallium flux. inhibition, % at 10 µM;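 active = thallium signal drop beyond 5 SD of the untreated control mean, on both duplicate plates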;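 note: plate controls were buffer only IC0 wells for no effect and SID17386958 at its maximal inhibitory level for full effect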
# * = called active by the depositor; i = inactive; / = not tested or not shown. Compounds with a hit are over-represented: about 3.1% of the library has one in this group of screens.
SMILES,KCNK9 block,KCNK3 block,KCNQ1 inh,KCNQ1 act,hERG protect,KCNK9 inh conf,Kir2-1 spec,HEK293 Tl ctr
CN(Cc1ccc(C(F)(F)F)cc1)C(=O)c1ccc(Oc2ccccc2)cc1,i,i,i,i,-2.9,i,i,25.5%*
COc1ccc(CN(C)C(=O)COC(=O)c2cc([N+](=O)[O-])ccc2N2CCCC2)c(OC)c1OC,/,i,/,/,/,/,/,/
O=C(O)c1ccccc1N/N=C/c1cc(Br)cc(Br)c1O,i,i,6*,i,-13.0,i,i,i
COc1ccc(OCC(O)Cn2c(=N)n(Cc3ccccc3)c3ccccc32)cc1 (configuration not stated),i,i,i,i,-20.4,/,/,/
Cc1ccc(Cl)cc1Nc1nc(-c2sc(NC(=O)C(C)(C)C)nc2C)cs1,-13.4*,i,i,i,-13.8,56.5%*,i,i
CCN(CC)c1ccc(/C=N/OCC(=O)N2CCCc3ccccc32)cc1,i,i,i,i,-10.9,i,i,i
O=C(NCCCN1CCOCC1)c1sc2cc([N+](=O)[O-])ccc2c1Cl,i,i,i,i,3.8,i,i,i
CCOC(=O)c1sc2nc(CC(=O)OC)nc(NCCN3CCOCC3)c2c1C,i,i,i,i,-7.3,/,/,/
Cc1c(O)ccc2c(CN(C)Cc3ccccc3)cc(=O)oc12,i,i,i,i,-20.0,/,/,/
CCOC(=O)c1ccccc1N/C=C/C(=O)c1ccccc1,-15.8*,i,i,i,-5.3,69.0%*,i,35.5%*
Cc1nn(-c2ccccc2)c(=O)c2ccccc12,i,i,i,i,-12.1,/,/,/
O=C(/C=C\Nc1ccc(Br)cc1)c1cccnc1,i,i,i,i,-9.3,/,/,/
Cc1ccc(NC(=S)NNC(=O)C2CC2c2ccc(C)cc2)cc1 (configuration not stated),i,i,i,i,-6.0,/,/,/
O=[N+]([O-])c1ccc(N2CCN(c3ccccn3)CC2)c(Cl)c1,i,i,i,i,-8.9,/,/,/
COc1ccccc1NC(=O)Nc1nnc(C(C)c2ccccc2)s1 (configuration not stated),-10.4*,i,i,i,-11.4,55.5%*,i,24.0%*
COc1ccc(C(=O)N/N=C/c2ccc(OC)c(CN3CCN(c4ccc(F)cc4)CC3)c2)cc1,i,i,i,i,-21.5,i,i,i
CCOc1cc(/C=N/Nc2cccc(C(=O)O)c2)ccc1OC(=O)c1ccccc1,i,i,i,i,-4.2,i,i,i
CCOC(=O)c1c(C(C)(C)C)oc2ccc(O)cc12,/,i,/,/,/,/,/,/
COc1ccc(-c2cc(C(=O)Nc3cccc(S(=O)(=O)NCc4ccco4)c3)c3ccccc3n2)cc1OC,i,i,i,i,-12.4,/,/,/
CSc1ccccc1NC(=O)c1cc(S(=O)(=O)N(C)C)ccc1N1CCCC1,i,i,i,i,-10.1,i,i,i
CCOc1ccccc1OCCCOc1ccc(C)cc1Cl,i,i,i,i,-11.3,i,i,32.0%*
COC(=O)c1ccc(NC(=O)Cn2nc(C)cc2C)cc1,i,i,i,i,-13.5,/,/,/
CC/C(=N/Nc1ccccc1Cl)c1cnnc(-c2ccccc2)n1,-13.5*,i,i,i,-16.8,i,i,38.0%*
CC1=NN(C(N)=S)C(=O)C1N=Nc1cccc(Cl)c1C (configuration not stated),i,i,i,41*,-11.2,i,i,i
COCCn1c(SCc2ccc(C(=O)OC)o2)nc2ccccc2c1=O,/,i,/,/,/,/,/,/
SMILES,KCNK9 block,KCNK3 block,KCNQ1 inh,KCNQ1 act,hERG protect,KCNK9 inh conf,Kir2-1 spec,HEK293 Tl ctr
Cc1cccc(C(=O)Nc2ccc(C(=O)c3ccccc3)cc2)c1,-15.2*,i,i,i,-2.5,60.0%*,i,27.0%*
C=CC[C@H](CC(=O)OC(C)(C)C)C(=O)OC[C@@H]1CCCN1C(=O)[C@@H](CC=C)CC(=O)NCCO,/,i,/,/,/,/,/,/
CCOc1ccc2[nH]c(C)c(CN3CCCCC3)c(=O)c2c1,i,i,i,i,-3.4,/,/,/
Cc1ccc(S(=O)(=O)N2CC3CCCN3c3ccc(C(F)(F)F)cc32)cc1 (configuration not stated),-19.2*,i,i,i,-11.5,66.0%*,i,40.5%*
Cc1noc(C)c1CSc1nc2ccccc2c(=O)n1-c1ccc(F)cc1F,i,i,i,i,-6.5,i,i,25.0%*
O=C(CSc1nc(N2CCCCC2)nc(N2CCCCC2)n1)N1CCN(c2ccccc2)CC1,i,i,i,i,-2.2,i,i,i
COc1ccc(/C=C/c2nc(-c3ccccc3O)n[nH]2)cc1OC,i,i,i,i,2.1,i,i,i
CSCc1cc(N2CCOCC2)nc(SCc2ccc(Cl)c(Cl)c2)n1,-9.22*,i,i,i,-3.1,31.0%*,i,37.5%*
CCOC(=O)/C(=N/Nc1ccccc1OC)N1CCCc2ccccc21,i,i,i,i,1.5,i,i,i
O=C(N/N=C/c1c[nH]c2ccc(Br)cc12)c1ccn(Cc2ccc(Cl)cc2)n1,-14.9*,i,i,i,-4.3,49.0%*,i,i
CCOc1ccc(NC(=O)c2ccco2)cc1,i,i,i,i,1.9,/,/,/
CCC(=O)NC(=S)NNC(=O)c1ccc(O)cc1,-8.22*,i,i,i,-5.5,i,i,27.0%*
Cc1ccccc1N1CCN(C2CCCN(C(=O)c3noc4c3CCCC4)C2)CC1 (configuration not stated),i,i,i,i,-11.0,i,i,i
O=C(NCCOc1nc(N2CCCCC2)nc(N2CCCCC2)n1)Nc1ccccc1,i,i,i,i,-10.0,/,/,/
CCCN1CCC(=O)N([C@H](CSc2ccc(OC)cc2)CC(C)C)CC1,i,i,i,i,-11.0,/,/,/
CCOC(=O)C1=C(CC)Nc2ccccc2N=C1NC(=O)c1ccc(OC)c(S(=O)(=O)N2CCOCC2)c1,/,i,/,/,/,/,/,/
